Laboratory results taken from ChEMBL document CHEMBL1138578, “Synthesis and antibacterial activity of nitroaryl thiadiazole-gatifloxacin hybrids” (Eur J Med Chem, 2009).
Values after ≈ are worked out from the molar mass of the structure shown.

Tests used:
[1] = test system: Klebsiella pneumoniae; assay: Antibacterial activity against Klebsiella pneumoniae ATCC 10031 after 18 hrs by conventional agar dilution method; format: functional; conditions: ATCC 10031, 18 h
Summary of the method: (§1)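 Twofold dilutions in DMSO (1 mL) mixed into molten Mueller–Hinton agar (19 mL) at 50 °C. Inocula adjusted at 600 nm to about 0.5 McFarland (1.5 × 10⁸ CFU/mL), then diluted in 0.85% saline to 10⁷ CFU/mL. Plates spot-inoculated at 10⁴ CFU/spot and incubated 35–37 °C for 18 h. MIC is the lowest concentration giving no visible growth. DMSO-only control plates included.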

[2] = test system: Staphylococcus aureus; assay: Antibacterial activity against Staphylococcus aureus ATCC 25923 after 18 hrs by conventional agar dilution method; format: functional; conditions: ATCC 25923, 18 h; summary of the method: as §1
[3] = test system: Pseudomonas aeruginosa; assay: Antibacterial activity against Pseudomonas aeruginosa ATCC 27853 after 18 hrs by conventional agar dilution method; format: functional; conditions: ATCC 27853, 18 h; summary of the method: as §1
[4] = test system: Micrococcus luteus; assay: Antibacterial activity against Micrococcus luteus ATCC 1110 after 18 hrs by conventional agar dilution method; format: functional; conditions: ATCC 1110, 18 h; summary of the method: as §1
[5] = test system: Enterococcus faecalis; assay: Antibacterial activity against Enterococcus faecalis NCTC 6013 after 18 hrs by conventional agar dilution method; format: functional; conditions: NCTC 6013, 18 h; summary of the method: as §1
[6] = test system: Streptococcus pneumoniae; assay: Antibacterial activity against Streptococcus pneumoniae ATCC 1240 after 18 hrs by conventional agar dilution method; format: functional; conditions: ATCC 1240, 18 h; summary of the method: as §1
[7] = test system: Escherichia coli; assay: Antibacterial activity against Escherichia coli ATCC 25922 after 18 hrs by conventional agar dilution method; format: functional; conditions: ATCC 25922, 18 h; summary of the method: as §1
[8] = test system: Staphylococcus epidermidis; assay: Antibacterial activity against Staphylococcus epidermidis ATCC 4940 after 18 hrs by conventional agar dilution method; format: functional; conditions: ATCC 4940, 18 h; summary of the method: as §1
[9] = test system: Serratia marcescens; assay: Antibacterial activity against Serratia marcescens PTCC 1111 after 18 hrs by conventional agar dilution method; format: functional; conditions: PTCC 1111, 18 h; summary of the method: as §1
[10] = test system: Bacillus subtilis; assay: Antibacterial activity against Bacillus subtilis ATCC 6051 after 18 hrs by conventional agar dilution method; format: functional; conditions: ATCC 6051, 18 h; summary of the method: as §1
[11] = Cytotoxicity against mouse NIH/3T3 cells after 72 hrs by MTT assay; format: cell-based; conditions: NIH3T3, 72 h
Summary of the method: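 Exponential-phase NIH/3T3 fibroblasts trypsinized and diluted in complete medium to 5 × 10⁴ cells/mL, then plated in 96-well plates. Serial compound dilutions added, each in triplicate, with cell-only wells as the viability control. Incubation 72 h, then MTT (5 mg/mL solution) added for 1 h and the medium replaced for colorimetric read-out.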

[12] = test system: Salmonella enterica subsp. enterica serovar Typhi str. CT18; assay: Antibacterial activity against Salmonella typhi ATCC 19430 after 18 hrs by conventional agar dilution method; format: functional; conditions: ATCC 19430, 18 h
Summary of the method: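 Twofold dilutions in DMSO mixed into molten Mueller–Hinton agar at 50 °C. Inoculum adjusted at 600 nm to about 0.5 McFarland (1.5 ×10⁸ CFU/mL), then diluted in 0.85% saline to 10⁷ CFU/mL. Plates spot-inoculated at 10⁴ CFU/spot and incubated at 35–37 °C for 18 h. MIC taken as the lowest concentration with no visible growth. DMSO solvent control run at matching dilutions.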

[13] = test system: Shigella flexneri; assay: Antibacterial activity against Shigella flexneri NCTC 8516 after 18 hrs by conventional agar dilution method; format: functional; conditions: NCTC 8516, 18 h; summary of the method: as §1

## COc1c(N2CCN(c3nnc(-c4ncc([N+](=O)[O-])n4C)s3)C(C)C2)c(F)cc2c(=O)c(C(=O)O)cn(C3CC3)c12 (stereo unspecified)
[1]
  MIC: 0.5 µg/mL (≈ 0.855 µM)
[2]
  MIC: 0.0313 µg/mL (≈ 0.0535 µM)
[3]
  MIC: > 64 µg/mL
[4]
  MIC: 2 µg/mL (≈ 3.42 µM)
[5]
  MIC: 4 µg/mL (≈ 6.84 µM)
[6]
  MIC: 1 µg/mL (≈ 1.71 µM)
[7]
  MIC: 16 µg/mL (≈ 27.4 µM)
[8]
  MIC: 0.5 µg/mL (≈ 0.855 µM)
[9]
  MIC: 64 µg/mL (≈ 109 µM)
[10]
  MIC: 0.5 µg/mL (≈ 0.855 µM)
[11]
  IC50: 246 µM
[12]
  MIC: 0.25 µg/mL (≈ 0.428 µM)
[13]
  MIC: 1 µg/mL (≈ 1.71 µM)

## COc1c(N2CCN(c3nnc(-c4ccc([N+](=O)[O-])s4)s3)C(C)C2)c(F)cc2c(=O)c(C(=O)O)cn(C3CC3)c12 (stereo unspecified)
[1]
  MIC: 16 µg/mL (≈ 27.3 µM)
[2]
  MIC: 0.5 µg/mL (≈ 0.852 µM)
[3]
  MIC: > 64 µg/mL
[4]
  MIC: 4 µg/mL (≈ 6.82 µM)
[5]
  MIC: 2 µg/mL (≈ 3.41 µM)
[6]
  MIC: 0.25 µg/mL (≈ 0.426 µM)
[7]
  MIC: 32 µg/mL (≈ 54.5 µM)
[8]
  MIC: 0.125 µg/mL (≈ 0.213 µM)
[9]
  MIC: 8 µg/mL (≈ 13.6 µM)
[10]
  MIC: 0.5 µg/mL (≈ 0.852 µM)
[11]
  IC50: 243 µM
[12]
  MIC: 1 µg/mL (≈ 1.7 µM)
[13]
  MIC: 1 µg/mL (≈ 1.7 µM)

## COc1c(N2CCN(c3nnc(-c4ccc([N+](=O)[O-])o4)s3)C(C)C2)c(F)cc2c(=O)c(C(=O)O)cn(C3CC3)c12 (stereo unspecified)
[1]
  MIC: 1 µg/mL (≈ 1.75 µM)
[2]
  MIC: 0.125 µg/mL (≈ 0.219 µM)
[3]
  MIC: > 64 µg/mL
[4]
  MIC: 0.125 µg/mL (≈ 0.219 µM)
[5]
  MIC: 0.125 µg/mL (≈ 0.219 µM)
[6]
  MIC: 0.25 µg/mL (≈ 0.438 µM)
[7]
  MIC: 1 µg/mL (≈ 1.75 µM)
[8]
  MIC: 0.0078 µg/mL (≈ 0.0137 µM)
[9]
  MIC: 8 µg/mL (≈ 14 µM)
[10]
  MIC: 0.0039 µg/mL (≈ 0.00684 µM)
[11]
  IC50: 238 µM
[12]
  MIC: 1 µg/mL (≈ 1.75 µM)
[13]
  MIC: 0.5 µg/mL (≈ 0.876 µM)

## COc1c(N2CCN(c3nnc(-c4ccccc4[N+](=O)[O-])s3)C(C)C2)c(F)cc2c(=O)c(C(=O)O)cn(C3CC3)c12 (stereo unspecified)
[1]
  MIC: 64 µg/mL (≈ 110 µM)
[2]
  MIC: 32 µg/mL (≈ 55.1 µM)
[3]
  MIC: > 64 µg/mL
[4]
  MIC: 0.5 µg/mL (≈ 0.861 µM)
[5]
  MIC: 2 µg/mL (≈ 3.44 µM)
[6]
  MIC: 0.25 µg/mL (≈ 0.431 µM)
[7]
  MIC: 16 µg/mL (≈ 27.6 µM)
[8]
  MIC: 0.0625 µg/mL (≈ 0.108 µM)
[9]
  MIC: 16 µg/mL (≈ 27.6 µM)
[10]
  MIC: 0.0625 µg/mL (≈ 0.108 µM)
[11]
  IC50: 168 µM
[12]
  MIC: 16 µg/mL (≈ 27.6 µM)
[13]
  MIC: 16 µg/mL (≈ 27.6 µM)

## COc1c(N2CCN(c3nnc(-c4ccc([N+](=O)[O-])cc4)s3)C(C)C2)c(F)cc2c(=O)c(C(=O)O)cn(C3CC3)c12 (stereo unspecified)
[1]
  MIC: 64 µg/mL (≈ 110 µM)
[2]
  MIC: 32 µg/mL (≈ 55.1 µM)
[3]
  MIC: > 64 µg/mL
[4]
  MIC: 0.25 µg/mL (≈ 0.431 µM)
[5]
  MIC: 1 µg/mL (≈ 1.72 µM)
[6]
  MIC: 0.0625 µg/mL (≈ 0.108 µM)
[7]
  MIC: 16 µg/mL (≈ 27.6 µM)
[8]
  MIC: 0.0625 µg/mL (≈ 0.108 µM)
[9]
  MIC: 16 µg/mL (≈ 27.6 µM)
[10]
  MIC: 0.0313 µg/mL (≈ 0.0539 µM)
[11]
  IC50: 223 µM
[12]
  MIC: 8 µg/mL (≈ 13.8 µM)
[13]
  MIC: 8 µg/mL (≈ 13.8 µM)

## COc1c(N2CCN(c3nnc(-c4cccc([N+](=O)[O-])c4)s3)C(C)C2)c(F)cc2c(=O)c(C(=O)O)cn(C3CC3)c12 (stereo unspecified)
[1]
  MIC: > 64 µg/mL
[2]
  MIC: > 64 µg/mL
[3]
  MIC: > 64 µg/mL
[4]
  MIC: 1 µg/mL (≈ 1.72 µM)
[5]
  MIC: > 64 µg/mL
[6]
  MIC: 1 µg/mL (≈ 1.72 µM)
[7]
  MIC: > 64 µg/mL
[8]
  MIC: 0.0313 µg/mL (≈ 0.0539 µM)
[9]
  MIC: > 64 µg/mL
[10]
  MIC: 32 µg/mL (≈ 55.1 µM)
[11]
  IC50: 161 µM
[12]
  MIC: > 64 µg/mL
[13]
  MIC: > 64 µg/mL

## COc1c(N2CCNC(C)C2)c(F)cc2c(=O)c(C(=O)O)cn(C3CC3)c12 (stereo unspecified) [GATIFLOXACIN]
[1]
  MIC: 0.5 µg/mL (≈ 1.33 µM)
[2]
  MIC: 0.25 µg/mL (≈ 0.666 µM)
[3]
  MIC: 2 µg/mL (≈ 5.33 µM)
[4]
  MIC: 1 µg/mL (≈ 2.66 µM)
[5]
  MIC: 0.5 µg/mL (≈ 1.33 µM)
[6]
  MIC: 0.25 µg/mL (≈ 0.666 µM)
[7]
  MIC: 1 µg/mL (≈ 2.66 µM)
[8]
  MIC: 0.0625 µg/mL (≈ 0.166 µM)
[9]
  MIC: 0.5 µg/mL (≈ 1.33 µM)
[10]
  MIC: 0.5 µg/mL (≈ 1.33 µM)
[11]
  IC50: 596 µM
[12]
  MIC: 0.0625 µg/mL (≈ 0.166 µM)
[13]
  MIC: 0.0625 µg/mL (≈ 0.166 µM)
